# Published values from different studies.
# EGFR T790M: Epidermal growth factor receptor (EGFR, Homo sapiens, UniProt P00533, T790M)
# EGFR L861Q: Epidermal growth factor receptor (EGFR, Homo sapiens, UniProt P00533, L861Q)
# EGFR: Epidermal growth factor receptor (EGFR, Homo sapiens, UniProt P00533)
# EGFR G719S: Epidermal growth factor receptor (EGFR, Homo sapiens, UniProt P00533, G719S)
# EGFR L858R/T790M: Epidermal growth factor receptor (EGFR, Homo sapiens, UniProt P00533, L858R/T790M)
# EGFR A750P/del747-749: Epidermal growth factor receptor (EGFR, Homo sapiens, UniProt P00533, A750P/del747-749)
SMILES,target,read-out,mode,technique,tested at,measurement,value
CC/C(=N\NC(=O)NCc1cccc(O)c1)c1ccc(O)c(C)c1O,"Epidermal growth factor receptor (EGFR, Homo sapiens, UniProt P00533, del746-750/T790M)",enzyme activity,inhibitor,,0.1 µM,inhibition,-0.8%
Cc1ccc(NC(=O)c2ccc(C)c(C(F)(F)F)c2)cc1C#Cc1nn(C2CCC(O)CC2)c2ncnc(N)c12 (centres unmarked),EGFR T790M,cell-free assay,,,10 µM,remaining signal,4%
COc1cc2ncnc(Nc3ccc(Oc4ccccc4)cc3C)c2cc1OC,EGFR L861Q,enzyme activity,inhibitor,,1 µM,inhibition,76%
Cc1ccc(C(=O)Nc2ccc(CN3CCN(C)CC3)c(C(F)(F)F)c2)cc1C#Cc1cnc2cccnn12,EGFR,cell-free assay,,,23.5 nM,remaining signal,55%
CC(C)[C@@H]1NC(=O)[C@H](CCCNC(=N)N)NC(=O)[C@H](Cc2ccc(O)cc2)NC(=O)[C@H](C(C)C)NC(=O)[C@H](C(C)C)NC(=O)[C@H](CCCNC(=N)N)NC(=O)[C@H](CC(=O)O)NC(=O)[C@H](CC(=O)O)NC(=O)[C@H](C)NC(=O)[C@H](Cc2ccc(O)cc2)NC(=O)[C@H](Cc2ccc(O)cc2)NC(=O)[C@H](Cc2ccccc2)NC(=O)[C@@H](Cc2ccc(O)cc2)NC(=O)CSC[C@@H](C(=O)NCC(N)=O)NC(=O)CC(c2ccccc2)NC1=O (some centres unmarked),EGFR,binding,,SPR,,kon,40200 M⁻¹ s⁻¹
Cc1ccc(C(=O)NCc2ccsc2)cc1C#Cc1cn(C(C)C)c2ncnc(N)c12,EGFR,enzyme activity,inhibitor,,1 µM,activity vs control,86%
C[C@H](NC(=O)c1cnc2n1[C@](C)(Cc1ccc(C#N)cc1)C(=O)N2c1cc(Cl)c(F)c(Cl)c1)C(=O)NC1(c2ccccn2)CC1,EGFR G719S,cell-free assay,,competition with immobilised ligand,1 µM,remaining binding,100%
C=CC(=O)Nc1cc(Nc2nc(N3CCc4sccc4C3)c3cccnc3n2)c(OC)cc1N1CCOCC1,EGFR L858R/T790M,enzyme activity,inhibitor,ELISA,0.1 µM,inhibition,23.5%
CC(C)(C)c1nc2c(s1)c1nc(N)ncc1c1ccc(NS(=O)(=O)c3c(F)cccc3F)c(F)c12,EGFR,enzyme activity,inhibitor,radiometric,1 µM,remaining activity,104%
CCC(=O)Nc1cc(Nc2nc(N3CCc4sccc4C3)c3cccnc3n2)c(OC)cc1N1CCC(N(C)C)CC1,EGFR L858R/T790M,enzyme activity,inhibitor,ELISA,0.1 µM,inhibition,22.5%
Cc1ccc(Nc2nccc(N(C)c3ccc4c(C)n(C)nc4c3)n2)cc1S(N)(=O)=O,EGFR,cell-free assay,,,0.5 µM,remaining signal,91%
Cc1cc(NC(=O)c2cccc3cc(-c4cccc5[nH]nc(N)c45)ccc23)ccc1F,EGFR T790M,enzyme activity,inhibitor,,0.1 µM,activity vs control,98%
CN([C@@H]1CCc2c(CC(=O)O)c3cc(S(C)(=O)=O)ccc3n2C1)S(=O)(=O)c1ccc(F)cc1,EGFR A750P/del747-749,cell-free assay,,competition with immobilised ligand,1 µM,remaining binding,90%
C=CC(=O)Nc1cc(Nc2nc(N3CCc4sccc4C3)c3cccnc3n2)c(OC)cc1N1CCN(CCO)CC1,EGFR L858R/T790M,enzyme activity,inhibitor,ELISA,0.1 µM,inhibition,2%
Cc1cnc(NC2CCOCC2)nc1-n1cnc(C(=O)NC(CN)c2cc(F)cc(Cl)c2)c1 (centres unmarked),EGFR L858R/T790M,enzyme activity,inhibitor,radiometric,1 µM,remaining activity,109%
C[C@@H](c1cccc(C#N)c1)n1cc(Cl)cc(C(N)=O)c1=N,EGFR L858R/T790M,cell-free assay,,competition with immobilised ligand,1 µM,remaining binding,86%
COc1cc(-c2cc(-c3ccc(N4CCNCC4)cc3)cnc2N)cc(OC)c1OC,EGFR L861Q,enzyme activity,inhibitor,,1 µM,inhibition,33%
C=C(Cl)C(=O)Nc1cc(Nc2nc(N3CCOCC3)c3sccc3n2)c(OC)cc1N(C)CCN(C)C,EGFR L858R/T790M,enzyme activity,inhibitor,ELISA,0.1 µM,inhibition,57.8%
CCN(CC)CCNC(=O)c1c(C)[nH]c(/C=C2\C(=O)Nc3ccc(Cl)cc32)c1C,EGFR,cell-free assay,,,0.5 µM,remaining signal,97%
CC(C)[C@@H]1NC(=O)CC(c2ccccc2)NC(=O)CC(CCC(N)=O)NC(=O)[C@H](Cc2ccc(O)cc2)NC(=O)[C@H](Cc2ccc(O)cc2)NC(=O)[C@H](Cc2ccccc2)NC(=O)[C@@H](Cc2ccc(O)cc2)NC(=O)CSC[C@@H](C(=O)NCC(N)=O)NC(=O)CCNC(=O)[C@H](CCCNC(=N)N)NC(=O)[C@H](CCCNC(=N)N)NC(=O)[C@H](Cc2ccc(O)cc2)NC(=O)[C@H](C(C)C)NC(=O)[C@H](C(C)C)NC(=O)[C@H](CC(N)=O)NC1=O (some centres unmarked),EGFR,binding,,SPR,,kon,165000 M⁻¹ s⁻¹
COc1cc(Cl)c(C(=O)N[C@@H](CN[C@H]2CC[C@@H](N)CC2)Cc2ccc(C#N)cc2)cc1-c1ccc(CN[C@H](C)c2ccc(C)cc2)o1,EGFR,enzyme activity,inhibitor,,1 µM,remaining activity,103%
O=C1NC(c2ccccn2)Sc2ccccc21 (centres unmarked),EGFR A750P/del747-749,cell-free assay,,competition with immobilised ligand,1 µM,remaining binding,86%
COc1cc2ncnc(Nc3ccc(Oc4ccccc4)c(C)c3C)c2cc1OC,EGFR L858R/T790M,enzyme activity,inhibitor,,1 µM,inhibition,17%
N#CCCc1ccc2c(c1)-c1[nH]c3ccc([N+](=O)[O-])cc3c1CC(=O)N2,EGFR,cell-free assay,,,0.5 µM,remaining signal,94.4%
O=C(NCc1ncc(C(F)(F)F)cc1Cl)c1ccc2c(c1)C1(CCS(=O)(=O)CC1)[C@@H](C1CC1)N2S(=O)(=O)c1ccc(F)cc1,EGFR G719S,cell-free assay,,competition with immobilised ligand,1 µM,remaining binding,86%
COc1cc2ncnc3c2cc1OCCOCCOc1c(Cl)cccc1N3,"Epidermal growth factor receptor (EGFR, Homo sapiens, UniProt P00533, del746-750)",enzyme activity,inhibitor,radiometric,1 µM,remaining activity,15%
C[C@@H]1CN(c2cc(-c3nn(C)c4ccc(OC5(C)CC5)cc34)ncn2)C[C@H](C)O1,EGFR A750P/del747-749,cell-free assay,,competition with immobilised ligand,1 µM,remaining binding,97%
Cc1sc(C(=O)NC2COC2)cc1-n1cc(NC(=O)Nc2c(F)cccc2Cl)cn1,EGFR,enzyme activity,inhibitor,,10 µM,remaining activity,98.5%
CCC(=O)N[C@H]1CC[C@@H](C(=O)N(C)c2ccc(-c3nc4ccccc4o3)cc2)C1,EGFR,cell-free assay,,competition with immobilised ligand,1 µM,remaining binding,100%
O=C(Nc1cccc(Nc2cc(Nc3cccc(C(F)(F)F)c3)ncn2)c1)C1CC1,EGFR,cell-free assay,,,0.5 µM,remaining signal,5.82%
O=S(=O)(NC1CCC(c2cc(F)ccc2F)(S(=O)(=O)c2ccc(Cl)cc2)CC1)C(F)(F)F (centres unmarked),EGFR,binding,,competition with immobilised ligand,1 µM,remaining binding,0%
Nc1ncnc2occ(-c3ccc(NC(=O)Nc4cc(C(F)(F)F)ccc4F)cc3)c12,"Epidermal growth factor receptor (EGFR, Homo sapiens, UniProt P00533, L858R)",cell-free assay,,,20 µM,remaining signal,19%
